Experimental data published in ChEMBL document CHEMBL4480426, “Novel multi-target directed ligands based on annelated xanthine scaffold with aromatic substituents acting on adenosine receptor and monoamine oxidase B. Synthesis, in vitro and in silico studies” (Bioorg Med Chem, 2019).

What was measured:
[1] = Antioxidant activity assessed as increase in total ferric ion reducing activity at 1000 uM using FeCl3.6H2O and TPTZ incubated for 10 mins under dark condition by FRAP assay relative to control; type: functional; set-up: scale not given: the % may be the effect or the level left
How it was run: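 FRAP reagent made by mixing 10 parts 300 mM acetate buffer pH 3.6, 1 part 10 mM TPTZ in 40 mM HCl and 1 part 20 mM FeCl3·6H2O. Reagent mixed with compound solution, 10 min at room temperature in the dark. Ferrous-TPTZ complex read at 593 nm. Result is absorbance increase versus solvent sample. FeSO4·7H2O standard curve, 37.5–1200 μM.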

Adenosine receptor A2b = target: T1, Adenosine receptor A2b (Homo sapiens, UniProt P29275); assay: Displacement of [3H]PSB603 from recombinant human adenosine A2b receptor expressed in HEK293 cells; type: cell-based
T1 sequence (P29275 whole entry): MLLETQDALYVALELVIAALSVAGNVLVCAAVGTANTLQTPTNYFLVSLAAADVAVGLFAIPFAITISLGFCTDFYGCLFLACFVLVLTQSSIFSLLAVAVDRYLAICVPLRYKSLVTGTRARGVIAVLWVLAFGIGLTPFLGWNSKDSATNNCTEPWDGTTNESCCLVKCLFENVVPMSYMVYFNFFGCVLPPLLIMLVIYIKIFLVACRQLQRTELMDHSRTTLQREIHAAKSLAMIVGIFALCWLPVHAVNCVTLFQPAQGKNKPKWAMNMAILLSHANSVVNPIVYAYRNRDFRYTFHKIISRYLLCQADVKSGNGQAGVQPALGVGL

Adenosine receptor A3 = target: T2, Adenosine receptor A3 (Homo sapiens, UniProt P0DMS8); assay: Displacement of [3H]PSB11 from recombinant human adenosine A3 receptor expressed in CHO cells; type: cell-based
T2 sequence (P0DMS8 whole entry): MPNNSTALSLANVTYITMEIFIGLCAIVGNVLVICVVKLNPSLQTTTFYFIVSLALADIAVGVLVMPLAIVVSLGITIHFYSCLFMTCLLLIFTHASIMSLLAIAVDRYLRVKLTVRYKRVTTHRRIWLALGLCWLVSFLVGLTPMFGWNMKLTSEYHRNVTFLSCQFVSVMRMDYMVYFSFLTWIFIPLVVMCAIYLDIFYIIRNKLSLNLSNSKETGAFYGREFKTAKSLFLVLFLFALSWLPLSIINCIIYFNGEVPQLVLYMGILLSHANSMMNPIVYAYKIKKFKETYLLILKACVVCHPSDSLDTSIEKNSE

HepG2 = assay: Hepatotoxicity against human HepG2 cells assessed as reduction in cell viability at 0.5 to 1 uM measured after 72 hrs by CellTiter96 Aqueous non-radioactive cell proliferation assay; type: toxicity, cell-based; details: hepg2, 72 h
How it was run: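 HepG2 cells seeded at 1.5×10^4 cells/well in MEM with 4.5 g/L glucose and 10% FBS, grown 24 h at 37 °C, 5% CO2. Compounds diluted in the same medium and applied for 72 h. CellTiter 96 AQueous reagent then added for 2 h, absorbance read at 490 nm. One-way ANOVA with Bonferroni post test.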

[2] = target: T3, Adenosine receptor A3 (Homo sapiens) (UniProt P0DMS8); assay: Displacement of [3H]PSB11 from recombinant human adenosine A3 receptor expressed in CHO cells at 1 uM relative to control; type: cell-based
T3 sequence (whole entry): T2 sequence (P0DMS8 whole entry)
How it was run: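 Purchased membranes of CHO cells expressing human A1 ([3H]CCPA) or human A3 ([3H]PSB-11). A single high compound concentration is screened first; for potent compounds, full inhibition curves spanning 3 orders of magnitude. At least three independent experiments.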

[3] = Solubility of the compound in MEM media at 10 to 100 uM; type: physicochemical
Brain = assay: Antioxidant activity in rat brain homogenate assessed as inhibition of FeCl2/ascorbic acid-induced lipid peroxidation by measuring reduction in TBARS level at 1000 uM preincubated for 5 mins followed by FeCl2/ascorbic acid addition and measured after 30 mins relative to control; type: functional, tissue-based; set-up: scale not given: the % may be the effect or the level left
How it was run: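 Rat brain homogenate in 0.9% saline, 10 mg tissue/ml, preincubated 5 min at 37 °C with compound or vehicle. Peroxidation started with 0.5 mM FeCl2 plus 2 mM ascorbic acid (added-solution concentrations). After 30 min, stopped with 0.2% BHT. Thiobarbituric acid reagent added, heated 15 min in boiling water, TBARS extracted into n-butanol and read at 532 nm. Carvedilol as reference.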

Adenosine receptor A2a = Adenosine receptor A2a (Homo sapiens, UniProt P29274); assay: Displacement of [3H]MSX2 from recombinant human adenosine A2a receptor expressed in HEK293 cells; type: cell-based
[4] = target: T4, Adenosine receptor A2b (Homo sapiens) (UniProt P29275); assay: Displacement of [3H]PSB603 from recombinant human adenosine A2b receptor expressed in HEK293 cells at 1 uM relative to control; type: cell-based
T4 sequence (whole entry): T1 sequence (P29275 whole entry)
How it was run: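 Purchased membranes of HEK cells expressing human A2A ([3H]MSX-2) or human A2B ([3H]PSB-603). A single high compound concentration is screened first; for potent compounds, full inhibition curves spanning 3 orders of magnitude. At least three independent experiments.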

[5] = target: T5, Amine oxidase [flavin-containing] A (Homo sapiens, UniProt P21397); assay: Inhibition of recombinant human MAOA expressed in baculovirus infected BTI insect cells at 1 to 100 uM using p-tyramine as substrate preincubated for 30 mins followed by substrate addition and measured over 45 mins by horseradish peroxidase-Amplex Red-coupled fluorometric assay relative to control; details: 0.75 h
T5 sequence (P21397 whole entry): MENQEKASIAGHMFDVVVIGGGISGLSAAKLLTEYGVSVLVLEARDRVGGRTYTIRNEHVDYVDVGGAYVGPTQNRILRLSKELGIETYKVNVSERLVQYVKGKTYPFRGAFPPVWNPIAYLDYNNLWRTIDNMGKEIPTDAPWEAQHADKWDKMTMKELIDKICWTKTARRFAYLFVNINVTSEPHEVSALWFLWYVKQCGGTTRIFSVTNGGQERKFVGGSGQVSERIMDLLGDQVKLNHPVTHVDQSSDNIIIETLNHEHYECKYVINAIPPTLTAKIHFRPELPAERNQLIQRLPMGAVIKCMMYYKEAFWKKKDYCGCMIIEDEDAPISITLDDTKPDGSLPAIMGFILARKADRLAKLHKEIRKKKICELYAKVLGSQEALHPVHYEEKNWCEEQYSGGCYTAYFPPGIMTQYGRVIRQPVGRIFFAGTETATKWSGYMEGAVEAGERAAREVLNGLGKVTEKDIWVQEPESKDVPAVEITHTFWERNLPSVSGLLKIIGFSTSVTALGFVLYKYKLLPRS
How it was run: (§1)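 Human recombinant MAO-A or MAO-B enzyme. Activity detected fluorometrically with the Amplex Red monoamine oxidase assay.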

[6] = target: T5, Amine oxidase [flavin-containing] A; assay: Inhibition of recombinant human MAOA expressed in baculovirus infected BTI insect cells using p-tyramine as substrate preincubated for 30 mins followed by substrate addition and measured over 45 mins by horseradish peroxidase-Amplex Red-coupled fluorometric assay; how it was run: as §1

Sequence of Adenosine receptor A2a (P29274 whole entry): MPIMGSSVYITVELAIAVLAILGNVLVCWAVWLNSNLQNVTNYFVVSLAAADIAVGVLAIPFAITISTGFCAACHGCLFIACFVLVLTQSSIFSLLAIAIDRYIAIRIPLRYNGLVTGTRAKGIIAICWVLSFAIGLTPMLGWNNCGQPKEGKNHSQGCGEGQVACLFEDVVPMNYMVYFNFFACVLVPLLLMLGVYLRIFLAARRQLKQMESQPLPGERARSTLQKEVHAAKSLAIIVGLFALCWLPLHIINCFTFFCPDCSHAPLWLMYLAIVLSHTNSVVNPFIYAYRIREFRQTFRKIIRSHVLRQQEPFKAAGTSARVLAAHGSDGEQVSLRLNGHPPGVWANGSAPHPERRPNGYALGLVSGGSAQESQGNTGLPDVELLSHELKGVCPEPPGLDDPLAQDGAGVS

- Ki (Adenosine receptor A2b): > 1000 nM
- Ki (Adenosine receptor A3): > 1000 nM
- inhibition [2]: 26%
- solubility [3]: Insoluble
- Ki (Adenosine receptor A2a): > 1000 nM
- inhibition [4]: 40%
- inhibition (INH) [5]: 5%
- IC50 [6]: > 1000 nM
Compound: Cn1c(=O)c2c(nc3n2CCCCN3Cc2ccc(Cl)c(Cl)c2)n(C)c1=O
- Activity [1]: 0.59%
- Activity (HepG2): Toxic
- Activity (Brain): 16.6%
